Measured values from ChEMBL document CHEMBL5154888 (Eur J Med Chem, 2022).
Active and inactive are the calls of the source. No cut-off for these calls is given here.

Experiments:
[1] = target: Glutamate NMDA receptor; assay: Inhibition of NMDA receptor in NMDA-stimulated rat cerebellar granule neurons assessed as measuring intracellular calcium concentration in presence of glycine by Fura2-AM dye based fluorescence assay; format: cell-based; details: cerebellar granule neurone
[2] = target: Glutamate NMDA receptor; Grin1/Grin2a (Rattus norvegicus, UniProt P35439+Q00959); assay: Inhibition of eGFP-tagged rat GluN1-1a/GluN2A transfected in human tsA201 cells assessed as inhibition glutamate-induced current measured at -65 mV holding potential applied for 10 secs by whole-cell patch-clamp method; format: cell-based
[3] = target: T1, Glutamate NMDA receptor; Grin1/Grin2a (Rattus norvegicus) (UniProt P35439+Q00959); assay: Inhibition of eGFP-tagged rat GluN1/GluN2A transfected in human tsA201 cells assessed as blockade of glycine/NMDA-induced current at 10 uM treated for 40 secs measured at -60 mV holding potential after returning from +60 mV application for 5 secs by whole-cell patch-clamp method relative to control; format: cell-based; details: time 45.0 sec
[4] = target: T1, Glutamate NMDA receptor; Grin1/Grin2a (Rattus norvegicus); assay: Inhibition of eGFP-tagged rat GluN1/GluN2A transfected in human tsA201 cells assessed as blockade of glycine/NMDA-induced current at 10 uM treated for 40 secs measured at +60 mV holding potential applied for 5 secs by whole-cell patch-clamp method relative to control; format: cell-based; details: time 45.0 sec
Outline: (§1)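 tsA201 cells transfected with rat GluN1, rat GluN2A and eGFP (0.5:1:1); dl-APV 200 μM added at transfection. Whole-cell recording at rt, held at −60 mV. Agonist is 100 μM NMDA + 10 μM glycine; blocker at 10 μM applied by piezo until steady state. A 5 s jump to +60 mV is made during block and again after blocker washout. Block is computed from steady-state current ratios, and recovery as current after removal over current before application.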

[5] = target: T1, Glutamate NMDA receptor; Grin1/Grin2a (Rattus norvegicus); assay: Inhibition of eGFP-tagged rat GluN1/GluN2A transfected in human tsA201 cells assessed as weighted time constant for blockade of glycine/NMDA-induced current at 10 uM at 1 sec by whole-cell patch-clamp method; format: cell-based
[6] = target: T1, Glutamate NMDA receptor; Grin1/Grin2a (Rattus norvegicus); assay: (§2) Inhibition of eGFP-tagged rat GluN1/GluN2A transfected in human tsA201 cells assessed as recovery of glycine/NMDA-induced current at 10 uM treated for 40 secs followed by application of +60 mV holding potential for 5 secs measured after 40 secs of compound removal by whole-cell patch-clamp method relative to control; format: cell-based; details: time 85.0 sec; outline: as §1
[7] = target: T1, Glutamate NMDA receptor; Grin1/Grin2a (Rattus norvegicus); assay: as §2, with “assessed as weighted time constant for recovery of” for “assessed as recovery of”, “patch-clamp method” for “patch-clamp method relative to control”; format: cell-based; details: time 85.0 sec
[8] = tested on: Caenorhabditis elegans; assay: Effect on locomotory activity in transgenic Caenorhabditis elegans CL2006 model of paralysis assessed as reduction in defective locomotion by measuring motor index at 0.1 to 10 uM by motor behaviour assay; format: functional, organism-based; details: dose 0.1-10 µM
Outline: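 C. elegans CL2006 (constitutive human Aβ1–42), synchronised by hypochlorite and hatched as L1. Compounds in DMSO diluted into water, 1% DMSO final; tested at 0.1–10 μM. Treatment in liquid culture, 25–30 L1 worms per well with inactivated OP50, 4 days at 20 °C. Defective locomotion scored as motor index; N2 is the reference strain.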

[9] = tested on: Caenorhabditis elegans; assay: Neuroprotective activity against transgenic Caenorhabditis elegans CL2355 assessed as A-beta aggregration-induced reversal of disrupted chemotaxis behaviour by measuring chemotaxis index at […] treated for 72 hrs followed by compound washout and odorant addition for 1 hr; format: functional, organism-based; details: dose 1.5 µM
[10] = tested on: Mus musculus; assay: Recovery of cognitive function in 5XFAD transgenic AD mouse model assessed as long term memory by measuring increase in discrimination index at 5 mg/kg/day, po for 4 weeks measured after 5 days of habituation by novel object recognition test; format: functional, organism-based; details: time 33.0 day
Outline: (§3)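 5XFAD mice, 6 months old, treated at 5 mg/kg/day for 4 weeks; n = 8–11 per group, with WT controls. Novel object recognition test: discrimination index from exploration time of novel versus familiar object, tested at 2 h (short-term) and 24 h (long-term).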

[11] = tested on: Mus musculus; assay: Recovery of cognitive function in 5XFAD transgenic AD mouse model assessed as short term memory by measuring increased discrimination index at 5 mg/kg/day, po for 4 weeks measured after 4 days of habituation by novel object recognition test; format: functional, organism-based; details: time 32.0 day; outline: as §3
[12] = tested on: Mus musculus; assay: Upregulation of phosphorylated-Fyn levels in hippocampus of 5XFAD transgenic AD mouse model at 5 mg/kg, po by Western blot analysis; format: functional, organism-based
Outline: (§4)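 5XFAD mice treated at 5 mg/kg/day for 4 weeks, n = 3–4 per group. Western blot quantifies GluN2A, PSD95, calbindin, p-Fyn/Fyn, p-GluN2B(Tyr1472)/GluN2B, and nuclear versus cytosolic p-CREB ratio. Values normalised to WT as 100%.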

[13] = tested on: Mus musculus; assay: Upregulation of phosphorylated-GluN2B levels at Tyr1472 residue in hippocampus of 5XFAD transgenic AD mouse model at 5 mg/kg, po by Western blot analysis; format: functional, organism-based; outline: as §4
[14] = tested on: Mus musculus; assay: Upregulation of calbindin D-28K levels in hippocampus of 5XFAD transgenic AD mouse model at 5 mg/kg, po by Western blot analysis; format: functional, organism-based; outline: as §4
[15] = tested on: Mus musculus; assay: Upregulation of PSD in hippocampus of 5XFAD transgenic AD mouse model at 5 mg/kg, po by Western blot analysis; format: functional, organism-based; outline: as §4
[16] = in vitro; details: PAMPA

COc1cc2c(cc1OC)C1CC3(C)CC2CC(N)(C1)C3
IC50 [1]: 517 µM

CNC1(c2ccccc2Cl)CCCCC1=O (centres undefined) [KETAMINE]
IC50 [2]: 1 µM

CC12CC3CC(C)(C1)CC(N)(C3)C2
inhibition [3]: 86.2%
inhibition [4]: -3.9%
inhibition [5]: Active
inhibition [6]: 93.6%
TIME [7]: 0.00178 h
Activity [8]: Active
Activity [9]: Active
Activity [10]: Active
Activity [11]: Active
Activity [12]: Active
Activity [13]: Active
Activity [14]: Active
Activity [15]: Active

CC(=O)c1ccc2c(c1)C1CC3(C)CC2CC(N)(C1)C3 (centres undefined)
IC50 [1]: 323 µM

CC12CC3CC(N)(CC(C1)c1cc([N+](=O)[O-])ccc13)C2 (centres undefined)
IC50 [1]: 164 µM

CCn1cc(C(=O)O)c(=O)c2cc(F)c(N3CCNC(C)C3)c(F)c21 (centres undefined) [LOMEFLOXACIN]
Papp [16]: 0.86 ×10⁻⁶ cm/s

CN(C)C12CC3CC(C)(CC(C1)c1cc([N+](=O)[O-])ccc13)C2 (centres undefined)
IC50 [1]: 309 µM
